Data: ChEMBL document CHEMBL1212938, “Inhibition of mycobacterial replication by pyrimidines possessing various C-5 functionalities and related 2'-deoxynucleoside analogues using in vitro and in vivo models” (J Med Chem, 2010)
In brackets after ≈: the same amount, converted by molar mass. Activity calls are given as the source filed them. The calls are words filed in the database; no cut-off is given here.

Assays:
[1] = test system: Escherichia coli; assay: Antibacterial activity against Escherichia coli at 100 ug/ml after 16 to 20 hrs by broth microdilution method; type: functional, organism-based
[2] = test system: Enterococcus faecalis; assay: Antibacterial activity against Enterococcus faecalis at 100 ug/ml after 16 to 20 hrs by broth microdilution method; type: functional, organism-based
[3] = test system: Listeria monocytogenes; assay: Antibacterial activity against Listeria monocytogenes at 100 ug/ml after 16 to 20 hrs by broth microdilution method; type: functional, organism-based
[4] = test system: Proteus vulgaris; assay: Antibacterial activity against Proteus vulgaris at 100 ug/ml after 16 to 20 hrs by broth microdilution method; type: functional, organism-based
[5] = test system: Pseudomonas aeruginosa; assay: Antibacterial activity against Pseudomonas aeruginosa at 100 ug/ml after 16 to 20 hrs by broth microdilution method; type: functional, organism-based
[6] = test system: Streptococcus pyogenes; assay: Antibacterial activity against Streptococcus pyogenes at 100 ug/ml after 16 to 20 hrs by broth microdilution method; type: functional, organism-based
[7] = test system: Salmonella typhimurium; assay: Antibacterial activity against Salmonella Typhimurium at 100 ug/ml after 16 to 20 hrs by broth microdilution method; type: functional, organism-based; details: Salmonella enterica subsp. enterica serovar Typhimurium
[8] = test system: Streptococcus pneumoniae; assay: Antibacterial activity against Streptococcus pneumoniae at 100 ug/ml after 16 to 20 hrs by broth microdilution method; type: functional, organism-based
[9] = test system: Bacillus subtilis; assay: Antibacterial activity against Bacillus subtilis at 100 ug/ml after 16 to 20 hrs by broth microdilution method; type: functional, organism-based
[10] = test system: Staphylococcus epidermidis; assay: Antibacterial activity against Staphylococcus epidermidis at 100 ug/ml after 16 to 20 hrs by broth microdilution method; type: functional, organism-based
[11] = test system: Staphylococcus aureus; assay: Antibacterial activity against Staphylococcus aureus at 100 ug/ml after 16 to 20 hrs by broth microdilution method; type: functional, organism-based
[12] = Cytotoxicity against human HuH7 cells assessed as cell viability after 2 days by XTT assay; type: cell-based, Huh-7; details: HuH7 cells
Method in brief: (§1)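 Huh-7 cells seeded at 1 × 10⁵ cells/well and left to attach 6-8 h. Medium then replaced with compound at 200, 100, 50, 10 or 1 μg/mL, with a DMSO control, and incubated 2 days at 37 °C. Viability by XTT, absorbance read at 450-500 nm.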

[13] = test system: Mycobacterium tuberculosis; assay: Antitubercular activity against Mycobacterium tuberculosis H37Ra at 50 ug/ml after 6 days by microplate alamar blue assay; type: functional; details: 144 h
Method in brief: (§2)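 MABA run in 7H9GC medium, with drug diluted from DMSO stocks made at 100× the highest final concentration. Final levels were 100, 50, 10, 5, 2.5 and 1 μg/mL in triplicate, and the experiment was done three times. Inoculum was 2.5 × 10⁵ CFU/mL final. Alamar Blue plus Tween-80 was added once bacteria-only control wells turned pink, from day 6 on, and plates were read visually and by fluorescence after 24 h. Visual MIC is the lowest concentration preventing the blue-to-pink change. Mean percent inhibition was taken relative to bacteria-only and medium-only wells.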

[14] = Cytotoxicity against human HuH7 cells assessed as cell viability at 200 ug/ml after 2 days by XTT assay; type: cell-based; details: huh-7, 48 h; method in brief: as §1
[15] = test system: Mycobacterium tuberculosis; assay: Antitubercular activity against Mycobacterium tuberculosis H37Ra at 100 ug/ml after 6 days by microplate alamar blue assay; type: functional; details: 144 h; method in brief: as §2
[16] = Cytotoxicity against human HuH7 cells assessed as cell viability at > 200 ug/ml after 2 days by [3H]thymidine incorporation assay; type: cell-based; details: huh-7, 48 h
[17] = test system: Mycobacterium tuberculosis; assay: Antitubercular activity against Mycobacterium tuberculosis H37Ra after 6 days by microplate alamar blue assay; type: functional; details: 144 h; method in brief: as §2
[18] = test system: Mycobacterium tuberculosis; assay: Antitubercular activity against Mycobacterium tuberculosis H37Ra at 10 ug/ml after 6 days by microplate alamar blue assay; type: functional; details: 144 h; method in brief: as §2

| Compound | Activity [1] | Activity [2] | Activity [3] | Activity [4] | Activity [5] | Activity [6] | Activity [7] | Activity [8] | Activity [9] | Activity [10] | Activity [11] | CC50 at 48 h [12] | inhibition at 50 µg/mL [13] | Activity [14] | inhibition at 100 µg/mL [15] | Activity [16] | MIC50 [17] | inhibition at 10 µg/mL [18] |
| --- | --- | --- | --- | --- | --- | --- | --- | --- | --- | --- | --- | --- | --- | --- | --- | --- | --- | --- |
| CCCC#Cc1c[nH]c(=O)[nH]c1=O | inactive | inactive | inactive | inactive | inactive | inactive | inactive | inactive | inactive | inactive | inactive |  |  |  |  |  |  |  |
| COC(CCl)c1c[nH]c(=O)[nH]c1=O (stereo not given) | inactive | inactive |  | inactive | inactive | inactive | inactive | inactive |  | inactive | inactive |  |  |  |  |  |  |  |
| CCCCCCCCCCCC#Cc1c[nH]c(=O)[nH]c1=O | inactive | inactive | inactive | inactive | inactive | inactive | inactive | inactive | inactive | inactive | inactive |  |  |  |  |  |  |  |
| CCCCCCCCCCCCC#Cc1c[nH]c(=O)[nH]c1=O | inactive | inactive | inactive | inactive | inactive | inactive | inactive | inactive | inactive | inactive | inactive |  |  |  |  |  |  |  |
| CCCCCCCCCCc1cc2c[nH]c(=O)nc2o1 | inactive | inactive | inactive | inactive | inactive | inactive | inactive | inactive | inactive | inactive | inactive |  |  |  |  |  |  |  |
| O=C(O)C(I)C(O)c1c[nH]c(=O)[nH]c1=O (stereo not given) | inactive | inactive |  | inactive | inactive | inactive | inactive | inactive |  | inactive | inactive |  |  |  |  |  |  |  |
| CCCCCCCCC#Cc1c[nH]c(=O)[nH]c1=O | inactive | inactive | inactive | inactive | inactive | inactive | inactive | inactive | inactive | inactive | inactive |  |  |  |  |  |  |  |
| O=c1[nH]cc(C#Cc2ccccc2)c(=O)[nH]1 | inactive | inactive | inactive | inactive | inactive | inactive | inactive | inactive | inactive | inactive | inactive | > 100 µg/mL | 90% | Non-toxic | 90% | Non-toxic | > 10 µg/mL | 40% |
| COC(CI)c1c[nH]c(=O)[nH]c1=O (stereo not given) | inactive | inactive |  | inactive | inactive | inactive | inactive | inactive |  | inactive | inactive |  |  |  |  |  |  |  |
| O=c1[nH]cc(C(O)CI)c(=O)[nH]1 (stereo not given) | inactive | inactive |  | inactive | inactive | inactive | inactive | inactive |  | inactive | inactive |  |  |  |  |  |  |  |
| O=c1[nH]cc(C(CI)OCCBr)c(=O)[nH]1 (stereo not given) | inactive | inactive |  | inactive | inactive | inactive | inactive | inactive |  | inactive | inactive |  |  |  |  |  |  |  |
| CCCc1cc2c[nH]c(=O)nc2o1 | inactive | inactive | inactive | inactive | inactive | inactive | inactive | inactive | inactive | inactive | inactive |  |  |  | 50% |  | 100 µg/mL (≈ 561 µM) | 0% |
| CCCCCCCCCCC#Cc1c[nH]c(=O)[nH]c1=O | inactive | inactive | inactive | inactive | inactive | inactive | inactive | inactive | inactive | inactive | inactive |  |  |  |  |  |  |  |
| CCCCCCCCc1cc2c[nH]c(=O)nc2o1 | inactive | inactive | inactive | inactive | inactive | inactive | inactive | inactive | inactive | inactive | inactive |  |  |  |  |  |  |  |
| O=c1[nH]cc(C(CI)OCC(F)(F)F)c(=O)[nH]1 (stereo not given) | inactive | inactive |  | inactive | inactive | inactive | inactive | inactive |  | inactive | inactive |  |  |  |  |  |  |  |
| COC(CBr)c1c[nH]c(=O)[nH]c1=O (stereo not given) | inactive | inactive |  | inactive | inactive | inactive | inactive | inactive |  | inactive | inactive |  |  |  |  |  |  |  |
| CCCCCc1cc2c[nH]c(=O)nc2o1 | inactive | inactive | inactive | inactive | inactive | inactive | inactive | inactive | inactive | inactive | inactive |  |  |  |  |  |  |  |
| CCOC(CI)c1c[nH]c(=O)[nH]c1=O (stereo not given) | inactive | inactive |  | inactive | inactive | inactive | inactive | inactive |  | inactive | inactive |  |  |  |  |  |  |  |
| O=C(O)/C=C/c1c[nH]c(=O)[nH]c1=O | inactive | inactive |  | inactive | inactive | inactive | inactive | inactive |  | inactive | inactive |  |  |  |  |  |  |  |
| O=c1[nH]cc(C(CI)OCCF)c(=O)[nH]1 (stereo not given) | inactive | inactive |  | inactive | inactive | inactive | inactive | inactive |  | inactive | inactive |  |  |  |  |  |  |  |
